Assay outcomes from PubChem BioAssay.
dFosB act-1 – activators of mouse delta FosB homodimer | P13346 | purified delta FosB, TAMRA-CDK5 oligo fluorescence polarization; percent of positive-control signal above neutral wells | activation, % at 25 µM | actives 0.99% (n = 340,000) | AID 493131;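 active = mean activation above about 17%, with every replicate also reaching it, limit read from the data, passing the limit was not always enough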
CAL PDZ FP-1 – inhibitors of human CAL PDZ peptide binding; inhibition, % at 20 µM; Q9HD26; purified CAL PDZ, TMR-peptide fluorescence polarization, 1 h; actives 0.02% (n = 330,000);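 active = highest replicate inhibition of at least 40%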;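 also: plate controls were DMSO neutral control wells for no effect and unlabeled competitor peptide control wells for full effect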
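material = purified tagged CAL PDZ domain construct (CerCALP) | compound dosing = 20 µM, one dose | times = 1 h at RT | measured by = fluorescence polarization from S- and P-plane intensities, G-factor corrected | read-out = inhibition from polarization loss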
S100A4 MyoIIA – blocks human S100A4 binding to myosin IIA peptide; P26447; S100A4/TAMRA-MyoIIA peptide fluorescence polarization; inhibition, % at 10.7 µM; actives 0.14% (n = 360,000);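 active = mean inhibition of at least 70% across replicates, with every replicate also reaching that level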
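System – human S100A4 monomer protein, biochemical binding assay · Buffer or medium – Calcium-containing HEPES buffer, pH 7.2 · Timing – 5 min between mix addition and reading · Also added – TAMRA-labelled myosin IIA heavy-chain peptide probe, 5 nM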
CDK5 inh – blocks human CDK5/p35 kinase activity | Q00535+Q15078 | inhibition, % at 10 µM | AID 488839 | Recombinant CDK5/p35, ADP-Glo luminescence, 60 min | actives 0.01% (n = 330,000);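 active = highest replicate inhibition of at least 50% and at least 75% of replicates reaching 50%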;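 also: plate controls were DMSO neutral control for no effect and GW8510 at 10 µM for full effect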
Target sequence (Q00535 whole entry, looked up): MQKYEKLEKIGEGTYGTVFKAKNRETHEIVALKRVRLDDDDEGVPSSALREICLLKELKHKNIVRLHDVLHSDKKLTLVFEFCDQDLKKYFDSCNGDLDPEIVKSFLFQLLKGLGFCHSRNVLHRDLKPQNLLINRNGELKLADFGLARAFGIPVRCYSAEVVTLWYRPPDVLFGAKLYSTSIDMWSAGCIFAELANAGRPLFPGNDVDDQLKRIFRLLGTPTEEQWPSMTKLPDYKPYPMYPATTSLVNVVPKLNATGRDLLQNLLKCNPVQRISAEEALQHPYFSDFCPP
Target sequence (Q15078 whole entry, looked up): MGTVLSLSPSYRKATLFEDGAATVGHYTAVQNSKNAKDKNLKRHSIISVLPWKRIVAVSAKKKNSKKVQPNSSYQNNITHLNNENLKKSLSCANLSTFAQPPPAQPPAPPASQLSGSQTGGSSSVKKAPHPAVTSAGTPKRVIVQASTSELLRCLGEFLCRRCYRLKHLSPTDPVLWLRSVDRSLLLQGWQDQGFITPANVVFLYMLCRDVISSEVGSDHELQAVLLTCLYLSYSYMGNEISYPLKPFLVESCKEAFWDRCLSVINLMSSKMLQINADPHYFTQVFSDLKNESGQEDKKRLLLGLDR
Statin myotox sup – suppressors of simvastatin-induced myotoxicity in C2C12 myotubes | AID 602340 | rescue of ATP level, % at 7.49 µM | ATP luminescence, 48 h; scaled: DMSO 0, geranylgeraniol control 100 | actives 0.78% (n = 330,000);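 active = mean ATP rescue above about 67%, or every replicate alone reaching that limit, limit read from the data, passing the limit was not always enough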;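 also: myotubes were challenged with 10 µM simvastatin during compound exposure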
CAL PDZ FP-2 – CAL PDZ (human) peptide binding inhibition; Q9HD26; purified CAL PDZ, TMR-peptide fluorescence polarization, 1 h; inhibition, % at 24.9 µM; actives 0.92% (n = 300,000);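 active = mean inhibition of at least 30% with at least half of replicates also reaching 30%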;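 also: 0% = DMSO neutral control and 100% = excess unlabeled competitor peptide PRC23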
dFosB act-2 – delta FosB (mouse) homodimer activation | 2,400 tested, under 10 active | purified delta FosB, TAMRA-CDK5 oligo fluorescence polarization; normalised: neutral wells 0, positive control 100 | activation, % at 24.9 µM | shares compounds with dFosB act-1;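 active = highest replicate activation at or above 34% and every replicate reaching that threshold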;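 also: higher polarization means more probe DNA bound by delta FosB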
* = called active by the depositor; . = no result shown. Rows were chosen to be rich in hits. Some 2% of all compounds tested hit in one or more screens of this group.

SMILES | dFosB act-1 | CAL PDZ FP-1 | S100A4 MyoIIA | CDK5 inh | Statin myotox sup | CAL PDZ FP-2 | dFosB act-2
CCC1(Oc2ccccc2)C(=O)NC(=O)NC1=O | 4 | 1 | -4 | -1 | 108* | 16 | .
O=c1[nH]c(=S)[nH]c(O)c1N=Nc1ccc(SC(F)F)cc1 | 0 | -1 | 6 | 1 | -17 | 0 | .
CCC(c1nnnn1Cc1ccccc1)N1CCC(n2c(=O)[nH]c3ccccc32)CC1 (stereo not given) | . | . | 40 | . | 8 | . | .
COc1ccc(/C=C2\C(=O)NC(=O)N(Cc3ccccc3)C2=O)c(OC)c1OC | -9 | -2 | -1 | 0 | -8 | -3 | .
CN(C)CCN(C(=O)COc1ccc(Cl)cc1)c1nc2cc3c(cc2s1)OCO3 | 24* | 0 | -1 | 1 | -21 | 3 | -1
O=C1CN=C(c2ccc(Br)cc2)c2oc3ccccc3c2N1 | 4 | 0 | . | 0 | -5 | -3 | .
O=c1[nH]c(=S)[nH]c(O)c1N=Nc1ccc(S(=O)(=O)N2CCc3ccccc32)cc1 | 29* | 0 | 0 | -2 | . | 1 | 8
CCOc1ccc(C2C(C#N)=C(N)Oc3c2c(=O)oc2ccccc32)cc1 (stereo not given) | 21* | -2 | -3 | -1 | -14 | . | -3
O=C(CCCc1ccccc1)NCCc1cnc[nH]1 | -7 | 0 | -3 | 0 | 9 | 0 | .
COc1ccc(OCC(=O)N2CCN(Cc3ccc4c(c3)OCO4)CC2)cc1 | -4 | 0 | 1 | -3 | -1 | -1 | .
Cc1sc2ncnc(N3CCC(C(=O)Nc4ccc(C#N)c(Cl)c4)CC3)c2c1C | 32* | -1 | -18 | -3 | 5 | . | -3
CC(=NCCCN1CCOCC1)c1c(O)n(-c2ccccc2C)c(=O)[nH]c1=O | 1 | 0 | . | -3 | -4 | -1 | .
CC(=O)C1C(N2CC2)CC2C3CC=C4CC(O)CCC4(C)C3CCC21C (stereo not given) | 36* | -3 | -9 | 1 | -81 | . | 2
O=C(NC1CCCCC1)N1Cc2ccc(Br)cc2-n2nncc2C1 | . | . | 3 | . | . | . | .
O=C1CN=C(c2ccccc2)c2oc3ccc(Br)cc3c2N1 | 30* | 21 | . | 0 | . | 0 | -6
